Bioassay records from PubChem.
ASAP1 inh: ASAP1 ArfGAP inhibition | hit rate 0.19% among 360,000 | inhibition, % at 16.5 µM | Q9ULH1 | AID 624377 | ASAP1-stimulated ARF1 GTP hydrolysis, GDP FP detection; in the data active = inhibition above about 25%
A3A deaminase: blocks human APOBEC3A ssDNA deamination; P31941; recombinant A3A, FAM/TAMRA ssDNA deamination fluorescence; inhibition, % at 20 µM; hit rate 0.41% among 330,000; AID 493011;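 active = at least 40% inhibition at 20 µM here, with at most 30% in a related deaminase screen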
ARFGAP1 inh: inhibitors of rat ARFGAP1. inhibition, % at 16.5 µM. Arfgap1-stimulated ARF1 GTP hydrolysis, GDP FP detection. Q62848. AID 651572. hit rate 0.26% among 360,000;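 active = inhibition above a per-plate limit, mean inhibition of low control wells plus 3 SD, cut at about 25% in these data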
Target sequence (Q62848 1-136 limits assumed): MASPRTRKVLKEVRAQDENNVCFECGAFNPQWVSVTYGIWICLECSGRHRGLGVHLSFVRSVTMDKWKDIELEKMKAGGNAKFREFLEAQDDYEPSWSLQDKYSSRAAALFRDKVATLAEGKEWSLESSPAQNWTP
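System: truncated rat Arfgap1 GAP domain / Medium: HEPES-based buffer, pH 7.5 / Also added: N-terminally truncated human ARF1-GTP substrate / Incubation: enzyme reaction 120 min at 25 °C after 20 min preincubation / Measured by: FP of antibody-bound GDP Alexa 633 tracer, ex 620/em 688 nm / Replicates: singlicate, each compound tested once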
Mot1-301 SUMO: SUMOylation pathway inhibition by Mot1-301 growth rescue; growth rescue, % at 18.8 µM; hit rate 1% among 320,000; S. cerevisiae Mot1-301 growth rescue, ATP luminescence, 38.5C; percent above DMSO median, 100 means doubled; AID 2716;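 active = every valid replicate shows activation above 250% relative to neutral control wells; inactive = the rest, any valid replicate at or below 250%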
APOBEC3G inh: blocks human APOBEC3G single-stranded DNA deamination. Q9HC16. recombinant A3G, ssDNA deamination FAM/TAMRA fluorescence. inhibition, % at 20 µM. hit rate 0.28% among 330,000. AID 493012;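 active = inhibition of at least 40% at 20 µM, with no more than 30% in the related APOBEC3A deaminase screen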
Target sequence (Q9HC16 whole entry, looked up): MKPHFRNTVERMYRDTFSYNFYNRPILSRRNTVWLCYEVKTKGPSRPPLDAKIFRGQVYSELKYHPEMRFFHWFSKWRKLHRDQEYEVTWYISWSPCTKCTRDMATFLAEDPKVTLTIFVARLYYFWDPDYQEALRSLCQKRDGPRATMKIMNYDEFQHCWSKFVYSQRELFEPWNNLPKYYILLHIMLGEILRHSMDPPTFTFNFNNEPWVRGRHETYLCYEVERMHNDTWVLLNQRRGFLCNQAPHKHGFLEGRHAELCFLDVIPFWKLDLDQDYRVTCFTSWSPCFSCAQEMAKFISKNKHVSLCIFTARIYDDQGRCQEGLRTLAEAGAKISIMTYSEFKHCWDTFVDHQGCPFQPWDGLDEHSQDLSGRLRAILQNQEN
Statin myotox sup: protects C2C12 myotubes from simvastatin toxicity; hit rate 0.78% among 330,000; ATP luminescence, 48 h; scaled: DMSO 0, geranylgeraniol control 100; rescue of ATP level, % at 7.49 µM;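 active = mean ATP rescue above about 67%, or every replicate alone reaching that limit, limit read from the data, passing the limit was not always enough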;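 note: myotubes were challenged with 10 µM simvastatin during compound exposure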
A number is an active result; 0 = inactive; - = not tested or not shown. Only some compounds are listed: those with a hit (about 2.1% of all), similar ones and a draw of the others.

SMILES	ASAP1 inh	A3A deaminase	ARFGAP1 inh	Mot1-301 SUMO	APOBEC3G inh	Statin myotox sup
COc1ccc(N2CCN(C(=O)COc3ccc4c(C)cc(=O)oc4c3C)CC2)cc1	0	0	0	0	0	107
CCC1S/C(=N/C(=O)NC2CCCCC2)NC1=O (stereo not given)	0	0	0	0	0	-
CN1C(=O)c2cc(NC(=O)c3ccc(F)c(F)c3)ccc2OC[C@@H]2O[C@H](CC(=O)N[C@H]3CCN(Cc4ccccc4)C3)CC[C@@H]21	-	-	-	-	-	0
O=C(c1ccc(Br)cc1)N1CCCC1	0	0	0	0	0	94.3
C[C@@H]1CN([C@H](C)CO)C(=O)c2cccc(NC(=O)c3ccc(-c4nccs4)cc3)c2O[C@@H]1CN(C)C(=O)Nc1ccc(F)cc1	-	-	-	-	-	87
O=S(=O)(N[C@H]1CC[C@H](CCn2cc(C3(O)CCCC3)nn2)O[C@@H]1CO)c1ccccc1	-	-	-	-	-	0
CCC(C)(C)n1nnnc1C(c1ccc2ncccc2c1)N1CCCC(C)C1 (stereo not given)	0	0	0	341.6	0	0
O=C(NCc1ccccn1)C(=O)NCc1ccccn1	0	0	0	294.6	0	-
c1ccc(C[C@H]2CN=C(Nc3ccccc3)N2CC2CCC2)cc1	0	0	0	0	0	0
CN(C)C(=O)C[C@H]1C[C@@H]2c3cc(NC(=O)Nc4ccccc4)ccc3O[C@@H]2[C@@H](CO)O1	-	-	-	-	-	0
C[C@H](CO)N1C[C@H](C)[C@@H](CN(C)C(=O)NC2CCCCC2)OCCCC[C@H](C)Oc2ccc(NS(C)(=O)=O)cc2C1=O	-	-	-	-	-	0
COc1cccc(NC(=O)CN(C)C(=O)/C=C/c2cn(-c3ccccc3)nc2-c2ccc(C)cc2)c1	0	0	0	0	0	-
O=C1c2ccccc2C(=O)N1CCC1=CCCCC1	0	0	0	-	0	122.2
COc1ccc(CNC(=O)c2cccs2)cc1	0	0	0	334	0	-
CC(=O)N(C)C[C@@H]1Oc2cc(C#Cc3ccc(F)cc3)ccc2S(=O)(=O)N([C@@H](C)CO)C[C@H]1C	-	-	-	-	-	0
Cc1ccc(S(=O)(=O)N[C@@H]2CC[C@@H](CC(=O)NCCCN(C)C)O[C@@H]2CO)cc1	-	-	-	-	-	0
O=C(COC(=O)C1=COCCO1)Nc1ccc(F)c(F)c1	0	0	0	608.6	0	0
C[C@@H]1CN([C@H](C)CO)C(=O)Cc2cc(NS(=O)(=O)c3ccc(Cl)cc3)ccc2O[C@@H]1CN(C)CC1CCCCC1	-	-	-	-	-	0
CCc1ccc(N(C(C)=O)C2C=CS(=O)(=O)C2)cc1 (stereo not given)	0	0	0	531	0	-
CC1Cc2ccccc2N1C(=O)CSc1nnc(Cc2ccccc2)n1CCc1ccccc1 (stereo not given)	0	-	0	-	-	113
CCc1cccc(NC(=O)c2ccc(CNc3c(N4CCCC4)c(=O)c3=O)cc2)c1	0	0	0	0	0	100.0
CN(C)CCCNc1cc(C(C)(C)C)nc2c(-c3ccccc3)cnn12	0	0	0	267.3	0	-
CCCC(=O)N(Cc1cc2cc(C)ccc2[nH]c1=O)c1ccccc1OC	0	0	0	0	0	76.1
Oc1ccc(-c2csc(Nc3ncccn3)n2)c(O)c1	0	0	0	0	0	0
CNC(=O)C[C@@H]1CC[C@@H]2[C@H](COC[C@H](O)CN2C(=O)Nc2cccc(OC)c2)O1	-	-	-	-	-	0
SMILES	ASAP1 inh	A3A deaminase	ARFGAP1 inh	Mot1-301 SUMO	APOBEC3G inh	Statin myotox sup
CC(=O)Nc1ccc(NC(=O)Nc2ccccc2C)cc1	0	0	0	0	0	0
C[C@@H]1CN([C@H](C)CO)C(=O)Cc2cc(NC(=O)Nc3ccc(F)cc3)ccc2O[C@@H]1CN(C)S(=O)(=O)c1ccc(F)cc1	-	-	-	-	-	0
Cc1ccc(N2C(=O)CS(=O)C(c3ccccc3)C2=O)cc1C (stereo not given)	0	0	0	0	0	-
Cc1ccc(N2CC(c3nc4ccccc4n3C)CC2=O)cc1C (stereo not given)	0	0	0	0	0	0
O=C(OCC(=O)N1CCN(C(=O)c2ccco2)CC1)c1ccccc1OCc1ccc(Cl)cc1	0	0	0	0	0	133.0
O=c1[nH][nH]c(-c2ccccc2O)c1C(C[N+](=O)[O-])c1ccc(Cl)cc1Cl (stereo not given)	0	0	0	268.6	0	0
CC(=O)N(C)C1=C(O)c2ccccc2C(=O)C1=O	0	0	0	0	0	0
CCOc1ccccc1NC(=O)c1ccccc1N(C)S(C)(=O)=O	0	0	0	0	0	151.2
Cn1ncc(Cl)c1C(=O)Nc1cccnc1	0	0	0	0	0	101
CCCSC1=C(C#N)C(c2ccccc2C)CC(=O)N1 (stereo not given)	0	0	0	0	0	134
COc1cccc(NC(=O)CSc2nnc(-c3cc(-c4ccccn4)nc4ccccc34)o2)c1	0	0	0	0	0	82.9
COc1cc(Br)c(-c2sc(Nc3ccccc3)n[n+]2-c2ccc(F)cc2)cc1OC	0	0	0	0	0	134.9
CCOC(=O)c1cnc(-c2ccccc2)[nH]c1=O	0	0	0	319.5	0	0
C[C@H]1CN([C@@H](C)CO)C(=O)c2cc(NC(=O)C3CC3)ccc2O[C@H]1CN(C)C(=O)NC1CCCCC1	-	-	-	-	-	0
COc1ccc(CN=CC2=C(O)CNC2=O)cc1OC	0	0	0	0	0	94.4
Cc1cc(O)c(-c2cc(O)c(C)cc2O)cc1O	0	0	0	0	86	0
C[C@@H]1CN([C@H](C)CO)C(=O)c2cc(N(C)C)ccc2O[C@@H](C)CCCCO[C@H]1CN(C)C(=O)Nc1ccc2c(c1)OCO2	-	-	-	-	-	0
COc1ccc(CC(=O)Nc2cc(C)on2)cc1	0	0	0	0	0	137
Cc1ccc(C(=O)NC2CCCCN(C)C2=O)cc1 (stereo not given)	0	-	0	-	-	-
CCOc1ccc(C(C)=O)cc1N1C(=O)C2C3C=CC(O3)C2C1=O (stereo not given)	-	0	-	0	49.4	0
CCCSC1=N/C(=C\c2ccc([N+](=O)[O-])o2)C(=O)S1	0	-	0	-	-	0
CO[C@@H]1CN(C)C(=O)c2cc(NC(=O)c3cnccn3)ccc2OC[C@H](C)N(CCc2ccccc2)C[C@H]1C	-	-	-	-	-	0
Cc1ccc(NC2=CC(=O)C(=O)c3ccccc32)cc1	0	0	0	0	0	0
Cc1cccc(OCC(=O)Nc2cc(C)ccc2O)c1	0	0	0	0	0	113
CC(C)(C)NC(=O)C(c1ccc(F)cc1)N(CCc1ccccc1)C(=O)c1ccn[nH]1 (stereo not given)	0	0	0	0	0	0
COc1ccc(N2CCN(C(c3cc4cc(C)ccc4[nH]c3=O)c3nnnn3Cc3ccccc3)CC2)cc1 (stereo not given)	0	0	0	0	0	75
C[C@H](CO)N1C[C@H](C)[C@@H](CN(C)C(=O)C2CCCCC2)Oc2ncc(-c3cccnc3)cc2C1=O	-	-	-	-	-	0
Cc1ccc(C(=O)N2CCSCC2)cc1	0	0	0	0	0	103.4
CN(C)CC(=O)Nc1ccc2c(c1)[C@@H]1C[C@@H](CC(=O)NCc3cc(F)ccc3F)O[C@H](CO)[C@@H]1O2	-	-	-	-	-	0
